Experimental data gathered from unrelated publications.
Each line is one published result; the experiments were not run side by side.
Target: Eukaryotic elongation factor 2 kinase (EEF2K, Homo sapiens, UniProt O00418)

Structure (SMILES) | observed | mode | method | cell line | tested at | measurement | result
COc1cc(Nc2cnc(C#N)c(O[C@H](C)CN(C)C)n2)ncc1-c1cnn(C)c1 | enzyme activity | inhibitor | radiometric | – | 10 µM | remaining activity | 87%
COc1cc2nccc(Oc3ccc(NC(=O)c4c5n(n(-c6ccc(F)cc6)c4=O)CCCC5)cc3)c2cc1OC | enzyme activity | inhibitor | – | – | 0.1 µM | inhibition | 8%
COc1cc(/C=C/C(=O)CC(=O)/C=C/c2ccc(O)c(OC)c2)ccc1O | enzyme activity | inhibitor | – | – | 1 µM | activity vs control | 98%
CN1CCC2(CC1)NC(=O)c1c(c3ccc(Cl)c(Cl)c3n1C)C2C#N (racemic) | thermal stability | – | DSF | – | 10 µM | ΔTm | -0.1 °C
FC(F)(F)Oc1cccc(-c2cnc3ccc(-c4ccncc4)nn23)c1 | enzyme activity | inhibitor | radiometric | – | 5 µM | activity vs control | 98%
Cn1c(=O)n(-c2ccc(C(C)(C)C#N)cc2)c2c3cc(-c4cnc5ccccc5c4)ccc3ncc21 | enzyme activity | inhibitor | – | – | 10 µM | remaining activity | 110%
COc1cc(Cl)c(C(=O)N[C@@H](CN[C@H]2CC[C@@H](N)CC2)Cc2ccc(C#N)cc2)cc1-c1ccc(CN[C@H](C)c2ccc(C)cc2)o1 | enzyme activity | inhibitor | – | – | 1 µM | remaining activity | 80%
CN(c1ncccc1CNc1nc(Nc2ccc3c(c2)CC(=O)N3)ncc1C(F)(F)F)S(C)(=O)=O | enzyme activity | inhibitor | – | – | 1 µM | inhibition | 0%
CCN1CCN(Cc2ccc(NC(=O)c3ccc(C)c(/C=C/c4cnc5[nH]ccc5c4OC)c3)cc2C(F)(F)F)CC1 | target engagement in cells | inhibitor | chemoproteomics | A-375 | 0.5 µM | inhibition | -21.7%
CC(C)c1ccc(NC(=O)c2cccs2)c(-c2nc3ccccc3[nH]c2=O)c1 | enzyme activity | inhibitor | – | – | 1 µM | activity vs control | 113%
CNC(=O)c1cc(Oc2ccc(NC(=O)Nc3ccc(Cl)c(C(F)(F)F)c3)cc2)ccn1 | enzyme activity | inhibitor | – | – | 10 µM | inhibition | -8%
CCCOc1ccc(OC)c(F)c1C(=O)c1ccc(C(=O)N[C@@H]2CNC[C@H]2NC(=O)c2ccc3[nH]ncc3c2)cc1 | enzyme activity | inhibitor | – | – | 10 µM | remaining activity | 128%
C=CC(=O)Nc1cc(Nc2nccc(Nc3cc(Cl)c(F)cc3C(C)(C)O)n2)c(OC)cc1N1CC[C@@H](N(C)C)C1 | enzyme activity | inhibitor | – | – | 1 µM | inhibition | 11%
Cn1c2c(c3ccc(Cl)c(Cl)c31)C(C#N)C1(CCOCC1)NC2=O (stereo not drawn) | thermal stability | – | DSF | – | 10 µM | ΔTm | -0.2 °C
Cc1ccc(Nc2nccc(N(C)c3ccc4c(C)n(C)nc4c3)n2)cc1S(N)(=O)=O | enzyme activity | inhibitor | – | – | 10 µM | inhibition | -10%
Cn1c2c(c3ccc(Cl)c(Cl)c31)C(C#N)C1(CCCC1)NC2=O (stereo not drawn) | thermal stability | – | DSF | – | 10 µM | ΔTm | 0 °C
CCCS(=O)(=O)Nc1ccc(F)c(C(=O)c2c[nH]c3ncc(-c4ccc(Cl)cc4)cc23)c1F | enzyme activity | inhibitor | – | – | 1 µM | inhibition | < 10%
Cn1c2c(Cl)c(Cl)ccc2c2cc[nH]c(=O)c21 | thermal stability | – | DSF | – | 10 µM | ΔTm | -0.3 °C
COc1cc2ncnc(Nc3ccc(Oc4ccccc4)c(C)c3C)c2cc1OC | enzyme activity | inhibitor | – | – | 1 µM | inhibition | 1%
CCN1CCN(Cc2ccc(NC(=O)c3ccc(C)c(Oc4ccnc5[nH]ccc45)c3)cc2C(F)(F)F)CC1 | target engagement in cells | inhibitor | chemoproteomics | A-375 | 0.5 µM | inhibition | 0.084%
Nc1nc(Nc2ccccc2)sc1C(=O)c1c(F)cccc1F | enzyme activity | inhibitor | – | – | 10 µM | remaining activity | 95%
Cn1c2c(c3ccc(Cl)c(Cl)c31)C(C#N)C(C)(C)NC2=O (stereo not drawn) | thermal stability | – | DSF | – | 10 µM | ΔTm | -0.5 °C
CCN(CC)CCNC(=O)c1c(C)[nH]c(/C=C2\C(=O)Nc3ccc(F)cc32)c1C | enzyme activity | inhibitor | – | – | 10 µM | inhibition | -4%
CC(C)(C)c1nc(-c2cccc(NS(=O)(=O)c3c(F)cccc3F)c2F)c(-c2ccnc(N)n2)s1 | enzyme activity | inhibitor | radiometric | – | 1 µM | remaining activity | 93%
